From article PMC3972320 (Kidney international, 2013)

Experiments:
[1] = system: human OCT2; format: cell-based
[2] = system: OCT2 mRNA; test: OCT2 mRNA by qPCR in NRK cells transfected with human OCT2/V5; format: cell-based, rat; details: DSAL, NRK cells transfected with human OCT2/V5 and Klotho plasmid
[3] = system: human OCT2; test: Cell surface; format: cell-based; details: DSAL, OCT2/V5-transfected CHO cells
[4] = 14C-TEA kinetic study in vivo; parameters: species or system mouse; details: single injection 10 μl/g BW
Method in brief: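 Male WT, Kl/+ and Tg-Kl mice (129sv background, 12–14 weeks, 30–40 g) got a single i.v. dose of 14C-tetraethylammonium (10 μl/g BW; 0.1 mCi/ml, specific activity 3.5 mCi/mmol). Blood and urine were sampled at 0, 30, 60 and 90 […] post injection, with radioactivity by liquid scintillation counting. AUC0-60 is given as mean ± SD of 3 experiments per genotype.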

[5] = system: NRK cells; test: TUNEL staining of apoptotic NRK cells; format: cell-based, rat
Method in brief: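 NRK rat renal epithelial cells on glass coverslips were serum-starved overnight after confluence. […] Cells were PFA-fixed and TUNEL-stained with DAPI counterstain, then imaged by confocal microscopy. TUNEL-positive/DAPI-positive cells were counted in 5 fields at 40X, across 4 independent experiments.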

[6] = target: T1, human OCT2 (Homo sapiens, UniProt O15244); format: cell-based; details: β-glucuronidase 100μg/ml, sialidase 0.1 IU/ml, cimetidine 0.1 mM, added 16 hours prior to assay
T1 sequence (O15244 1-555): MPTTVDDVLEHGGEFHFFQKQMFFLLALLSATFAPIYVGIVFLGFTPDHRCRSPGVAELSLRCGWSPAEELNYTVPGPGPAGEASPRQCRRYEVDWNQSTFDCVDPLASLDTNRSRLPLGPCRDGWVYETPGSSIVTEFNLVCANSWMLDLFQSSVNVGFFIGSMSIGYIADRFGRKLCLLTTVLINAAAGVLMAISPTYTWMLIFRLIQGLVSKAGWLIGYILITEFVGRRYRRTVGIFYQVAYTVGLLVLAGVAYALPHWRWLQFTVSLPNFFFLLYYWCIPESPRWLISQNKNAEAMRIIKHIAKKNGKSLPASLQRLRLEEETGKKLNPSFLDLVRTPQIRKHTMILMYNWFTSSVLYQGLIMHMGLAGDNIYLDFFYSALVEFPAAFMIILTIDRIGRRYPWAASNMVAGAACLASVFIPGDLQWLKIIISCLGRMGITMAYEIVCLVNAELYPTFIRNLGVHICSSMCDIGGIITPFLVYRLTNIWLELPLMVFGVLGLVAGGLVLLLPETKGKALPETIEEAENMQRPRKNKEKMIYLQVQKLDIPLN

[7] = system: NRK cells; test: LDH release from NRK cells on Transwell plates; format: cell-based, rat
[8] = system: organic cation transporter (OCT); test: 14C-TEA uptake by NRK cells; format: cell-based, rat; details: agent added after 14C-TEA
[9] = system: NRK cells; test: Oregon Green 488-labeled fluorescent cisplatin uptake by NRK cells; format: cell-based, rat
[10] = system: patients; details: among patients with AKI; cited from earlier work

SMILES: O=C(O)[C@@H](O)[C@H]1OC(=O)[C@H](O)[C@H]1O [DSAL, D-Saccharic acid 1,4-lactone]
- OCT2 protein expression by immunocytochemistry ([1]; CHO cells transfected with OCT2/V5, β-glucuronidase 100μg/ml, DSAL 10 μM alone): had no effect
- effect on the reduction of OCT2 protein by β-glucuronidase ([1]; DSAL 10 μM, CHO cells, immunocytochemistry and immunoblot): completely blocked
- effect on the reduction of rat oct2 mRNA induced by Klotho [2]: did not abolish
- effect on Klotho-induced reduction of cell surface OCT2 (2 hours and 2 days) [3]: blocked

SMILES: CC[N+](CC)(CC)CC [^14C-TEA, ^14C-tetraethylammonium]
- AUC0-60 of 14C-TEA, Blood 14C-TEA ([4]; Kl/+ mice): 4.13±0.12 (3) nmol/μl
- AUC0-60 of 14C-TEA, Blood 14C-TEA ([4]; Tg-Kl mice): 2.22±0.12 (3) nmol/μl
- AUC0-60 of 14C-TEA, Urine excretion rate 14C-TEA ([4]; Tg-Kl mice): 1.36±0.08 (3) pmol/mim
- AUC0-60 of 14C-TEA, Blood 14C-TEA ([4]; WT mice): 2.68±0.18 (3) nmol/μl
- AUC0-60 of 14C-TEA, Urine excretion rate 14C-TEA ([4]; WT mice): 2.08±0.08 (3) pmol/mim

SMILES: CN/C(=N/CCSCc1nc[nH]c1C)NC#N [cimetidine]
- cisplatin-triggered apoptosis (TUNEL), basolateral co-incubation of agent ([5]; Klotho or cimetidine basolateral): rescued
- 14C-TEA uptake in OCT2-expressing CHO cells [6]: reduced
- OCT2 abundance in total cell membrane pool by immunoblot ([1]; CHO cells transfected with OCT2/V5, β-glucuronidase 100μg/ml, sialidase 0.1 IU/ml, cimetidine 0.1 mM): did not alter
- LDH release induced by basolateral cisplatin, agent added into apical side ([7]; cisplatin 0.1 mM basolateral, Klotho 0.4 nM or cimetidine 0.1 mM apical): not cimetidine decreased LDH release
- LDH release induced by basolateral cisplatin, basolateral co-incubation of agent ([7]; cisplatin 0.1 mM, Klotho 0.4 nM or cimetidine 0.1 mM on basolateral side): significantly reduced LDH release
- inhibition of 14C-TEA uptake when 14C-TEA added to basolateral medium 20 minutes prior to agent [8]: inhibitory effect was absent
- fluorescent cisplatin uptake, agent added to apical side ([9]; NRK cells, confocal imaging): not by either agent added to the apical side
- fluorescent cisplatin uptake, agent added to basolateral side ([9]; NRK cells, confocal imaging): blocked

SMILES: N.N.[Cl][Pt][Cl] [cisplatin, cis-diammine-dichloroplatinum]
- apoptosis (TUNEL) on cisplatin addition to basolateral medium [5]: triggers apoptosis
- patients with AKI still having elevated SCr 15 days after treatment [10]: 50%
- side of entry of Oregon Green 488-labeled cisplatin into NRK cells ([9]; Transwell, apical or basolateral addition): entered NRK cells solely from the basolateral side
